In ChEMBL document CHEMBL1137643, “In vitro and in vivo activities of novel fluoroquinolones alone and in combination with clarithromycin against clinically isolated Mycobacterium avium complex strains in Japan” (2007) one finds MIC, log10cfu and MIC90 data, which are given here for 2 compounds.

Type in all cases: functional
Experiment [1] concerns Mycobacterium avium complex sp. As to the kind of experiment: Antimycobacterial activity against Mycobacterium avium complex N016 after 14 days by broth microdilution method. Conditions: N016, 336 h. A digest of the protocol: (§1)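 Broth microdilution in Middlebrook 7H9 (OADC, Tween 80, glycerol); twofold dilutions giving final 0.125–128 μg/ml; inoculum 1.0 × 10^5 CFU/well; 14 days at 37°C. MIC = lowest concentration completely inhibiting growth. Triplicate tests. Inocula from 7H10 agar colonies (21 days) subcultured in 7H9 for 7 days at 37°C, stored at −80°C.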
On the technique in general: In broth dilution the organism is exposed to a series of concentrations in liquid medium.

Experiment [2] relates to Mycobacterium avium. As to the kind of experiment: Antimycobacterial activity against Mycobacterium avium JATA51-01 infected C57BL/6J mouse assessed as lung bacterial count at 100 mg/kg/day dosed through gavage route administered for 28 days post bacterial challenge measured 2 days after last dose. Summed up: (§2)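 Mice infected via tail vein with 1.0 × 10^7 to 3.0 × 10^7 CFU in 100 μl saline; daily oral gavage started day 21, for 28 days; distilled-water controls; sacrificed 48 h after last dose; lungs, liver, spleen homogenized in saline, serially diluted in 7H9, plated on 7H10 agar; log10 CFU/organ, mean ± SEM, 5 mice/group; ANOVA with Fisher's PLSD; experiment done twice.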

Experiment [3] deals with Mycobacterium avium complex sp. The experiment is described as follows: Antimycobacterial activity against Mycobacterium avium complex N018 infected C57BL/6J mouse assessed as lung bacterial count at 100 mg/kg/day dosed through gavage route administered for 28 days post bacterial challenge measured 2 days after last dose. A digest of the protocol: (§3)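 Mice given 1.0 × 10^7 to 3.0 × 10^7 CFU in 100 μl via tail vein; daily gavage dosing began day 21 for 28 days; distilled-water controls. Sacrifice 48 h after last dose. Organ portions homogenized in 1 ml saline, diluted in 7H9, plated on 7H10; log10 CFU/organ, mean ± SEM, 5 mice/group. Experiment run twice; ANOVA with Fisher's PLSD.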

Experiment [4] shares this test system. As to the kind of experiment: Antimycobacterial activity against Mycobacterium avium complex after 14 days by broth microdilution method. Conditions: 336 h. Summed up:
as §1

In experiment [5] the test system is Mycobacterium intracellulare. The experiment is described as follows: Antimycobacterial activity against Mycobacterium intracellular JATA52-01 after 14 days by broth microdilution method. To be noted: JATA52-01, 336 h. A digest of the protocol:
as §1

Experiment [6] deals with Mycobacterium intracellulare. As to the kind of experiment: Antimycobacterial activity against Mycobacterium intracellular JATA52-01 infected C57BL/6J mouse assessed as spleen bacterial count at 100 mg/kg/day dosed through gavage route administered for 28 days post bacterial challenge measured 2 days after last dose. A digest of the protocol:
as §3

In experiment [7] the test system is Mycobacterium avium complex sp. As to the kind of experiment: Antimycobacterial activity against Mycobacterium avium complex N018 after 14 days by broth microdilution method. To be noted: N018, 336 h. Summed up:
as §1

For experiment [8], the system named is Mycobacterium avium. The experiment is described as follows: Antimycobacterial activity against Mycobacterium avium JATA51-01 infected C57BL/6J mouse assessed as spleen bacterial count at 100 mg/kg/day dosed through gavage route administered for 28 days post bacterial challenge measured 2 days after last dose. A digest of the protocol: as §2
The subject of experiment [9] is Mycobacterium avium complex sp. The experiment is described as follows: Antimycobacterial activity against Mycobacterium avium complex N084 infected C57BL/6J mouse assessed as spleen bacterial count at 100 mg/kg/day dosed through gavage route administered for 28 days post bacterial challenge measured 2 days after last dose. Summed up: as §3
The test system is the same in experiment [10]. The experiment is described as follows: Antimycobacterial activity against Mycobacterium avium complex N018 infected C57BL/6J mouse assessed as spleen bacterial count at 100 mg/kg/day dosed through gavage route administered for 28 days post bacterial challenge measured 2 days after last dose. A digest of the protocol:
as §3

Experiment [11] relates to Mycobacterium avium. The experiment is described as follows: Antimycobacterial activity against Mycobacterium avium JATA51-01 infected C57BL/6J mouse assessed as liver bacterial count at 100 mg/kg/day dosed through gavage route administered for 28 days post bacterial challenge measured 2 days after last dose. A digest of the protocol:
as §2

For experiment [12], the system named is Mycobacterium avium complex sp. As to the kind of experiment: Antimycobacterial activity against Mycobacterium avium complex N016 infected C57BL/6J mouse assessed as spleen bacterial count at 100 mg/kg/day dosed through gavage route administered for 28 days post bacterial challenge measured 2 days after last dose. Summed up: as §3
For experiment [13], the system named is Mycobacterium avium. The experiment is described as follows: Antimycobacterial activity against Mycobacterium avium JATA51-01 after 14 days by broth microdilution method. To be noted: JATA51-01, 336 h. Summed up: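 Broth microdilution in 7H9 (10% OADC, 0.05% Tween 80, 0.2% glycerol); twofold drug dilutions, final 0.125–128 μg/ml; inoculum 1.0 × 10^5 CFU/well from 7-day 37°C subculture of 21-day 7H10 colonies; 14 days at 37°C; MIC = lowest concentration with complete growth inhibition; triplicate.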

In experiment [14] the test system is Mycobacterium avium complex sp. The experiment is described as follows: Antimycobacterial activity against Mycobacterium avium complex N016 infected C57BL/6J mouse assessed as liver bacterial count at 100 mg/kg/day dosed through gavage route administered for 28 days post bacterial challenge measured 2 days after last dose. A digest of the protocol:
as §3

Experiment [15] has the same test system. The experiment is described as follows: Antimycobacterial activity against Mycobacterium avium complex N016 infected C57BL/6J mouse assessed as lung bacterial count at 100 mg/kg/day dosed through gavage route administered for 28 days post bacterial challenge measured 2 days after last dose. A digest of the protocol:
as §3

Experiment [16] relates to Mycobacterium intracellulare. As to the kind of experiment: Antimycobacterial activity against Mycobacterium intracellular JATA52-01 infected C57BL/6J mouse assessed as lung bacterial count at 100 mg/kg/day dosed through gavage route administered for 28 days post bacterial challenge measured 2 days after last dose. Summed up: as §3
Experiment [17] relates to Mycobacterium intracellulare. As to the kind of experiment: Antimycobacterial activity against Mycobacterium intracellular JATA52-01 infected C57BL/6J mouse assessed as liver bacterial count at 100 mg/kg/day dosed through gavage route administered for 28 days post bacterial challenge measured 2 days after last dose. A digest of the protocol:
as §3

In experiment [18] the test system is Mycobacterium avium complex sp. As to the kind of experiment: Antimycobacterial activity against Mycobacterium avium complex N018 infected C57BL/6J mouse assessed as liver bacterial count at 100 mg/kg/day dosed through gavage route administered for 28 days post bacterial challenge measured 2 days after last dose. A digest of the protocol:
as §3

The test system is the same in experiment [19]. As to the kind of experiment: Antimycobacterial activity against Mycobacterium avium complex N084 after 14 days by broth microdilution method. To be noted: N084, 336 h. Summed up: as §1
For experiment [20] the test system is unchanged. As to the kind of experiment: Antimycobacterial activity against Mycobacterium avium complex N084 infected C57BL/6J mouse assessed as liver bacterial count at 100 mg/kg/day dosed through gavage route administered for 28 days post bacterial challenge measured 2 days after last dose. Summed up: as §3
For experiment [21] the test system is unchanged. As to the kind of experiment: Antimycobacterial activity against Mycobacterium avium complex N084 infected C57BL/6J mouse assessed as lung bacterial count at 100 mg/kg/day dosed through gavage route administered for 28 days post bacterial challenge measured 2 days after last dose. A digest of the protocol: as §3

≈ marks a conversion by molar mass, not a printed value.

Usually MIC stands for the lowest concentration that inhibits growth of the organism. Low values mean inhibition by little substance, high ones a need for much substance. Usually MIC90 stands for an inhibitory concentration at the 90% level, which refers to growth in some studies and to a panel of isolates in others. Read a low MIC90 as greater potency. `COc1c(N2CCNC(C)C2)c(F)cc2c(=O)c(C(=O)O)cn(C3CC3)c12` (stereo unspecified) [GATIFLOXACIN]: the MIC in experiment [1] amounted to 0.5 mg/L (≈ 1.33 µM); in experiment [5] it was 1 mg/L (≈ 2.66 µM); in experiment [7] it was 1 mg/L (≈ 2.66 µM); against Mycobacterium avium [13], 2 mg/L (≈ 5.33 µM); in experiment [19], 1 mg/L (≈ 2.66 µM). In addition, the log10cfu in the experiment with Mycobacterium avium [2] worked out at 8.9; in experiment [3] it was 5.96; in experiment [6], 4.41; in the experiment on Mycobacterium avium [8], 9.18; in [9] it was 7.6; in experiment [10], 6.75. For the same compound, the log10cfu in the experiment on Mycobacterium avium [11] came out at 9.91; in [12], 6.81; in experiment [14], 6.6; in experiment [15] it was 5.48; in [16], 5.32; in experiment [17], 5.15. In addition, the log10cfu was 7.21 in [18], 8 in experiment [20] and 8.14 in experiment [21]. Moreover, the MIC90 in [4] turned out to be 4 mg/L (≈ 10.7 µM).
For `COc1c(N2C[C@@H]3CCCN[C@@H]3C2)c(F)cc2c(=O)c(C(=O)O)cn(C3CC3)c12` [MOXIFLOXACIN], the MIC in [1], in experiment [5], in [7] and in [19] was 0.5 mg/L (≈ 1.25 µM) throughout. The log10cfu in the experiment with Mycobacterium avium [2] is 8.83; in [3] it was 5.79; in experiment [6], 4.15; in the experiment on Mycobacterium avium [8], 9.18; in experiment [9] it was 7.39; in experiment [10], 6.6. In addition, the log10cfu in the experiment on Mycobacterium avium [11] worked out at 9.68; in [12] it was 6.6; in experiment [14], 6.53; in experiment [15], 5.35; in experiment [16], 4.83; in [17] it was 4.76. For the same compound, the log10cfu in experiment [18] was determined as 7.09; in experiment [20], 7.78; in [21], 7.9. In [4], this compound displayed an MIC90 of 2 mg/L (≈ 4.98 µM).
